According to ChEMBL document CHEMBL3875165, “Novel broad-spectrum and long-acting parenteral cephalosporins having an acyl cyanamide moiety at the C-3 terminal: Synthesis and structure-activity relationships” (Eur J Med Chem, 2016):

Tests used:
[1] = Half life in mouse at 20 mg/kg, iv administered as bolus dose by band-culture bioassay; details: in vivo
[2] = Protein binding in cynomolgus monkey plasma after 30 mins by ultra-filtration method; type: ADME, cell-free, Macaca fascicularis; details: read-out: PPB (converted)
How it was run: (§1)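 Mouse or monkey plasma was adjusted to pH 7 with CO2 and spiked with compound to a final 10 µg/ml. It was incubated 30 min at 37 °C, then ultrafiltered by centrifugation at 3200 rpm for 30 min at 25 °C. Free drug in the filtrate was measured by bioassay to give the bound fraction.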

[3] = Half life in monkey at 20 mg/kg, iv administered as bolus dose by HPLC method; type: ADME, organism-based, Macaca mulatta; details: rhesus monkey, in vivo
How it was run: (§2)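 Three monkeys per group received a single iv bolus of 20 mg/kg (1 mL/kg). Plasma levels were measured by HPLC. AUC0-∞, CLtot and T1/2 came from a 2-compartment fit.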

Haemophilus influenzae [4] = experiment: Antibacterial activity against beta-lactamase non-producing penicillin-resistant Haemophilus influenzae SR24106 after 20 hrs by agar dilution method; type: functional; details: SR24106, 20 h
How it was run: (§3)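 Agar dilution on Sensitivity Disk Agar-N. Overnight Mueller Hinton broth cultures were diluted to about 10^6 CFU/mL, and 1 µL spots were placed on agar plates holding 2-fold serial dilutions of antibiotic. Plates were incubated 20 h at 37 °C and then MICs were scored.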

[5] = AUC (0 to infinity) in monkey at 20 mg/kg, iv administered as bolus dose by HPLC method; type: ADME, organism-based, Macaca mulatta; design: dose 20 mg/kg, time infinity, route intravenous; details: rhesus monkey, in vivo
How it was run: as §2

Streptococcus pneumoniae [6] = experiment: Antibacterial activity against penicillin-resistant Streptococcus pneumoniae SR16750 after 20 hrs by agar dilution method; type: functional; details: SR16750, 20 h
How it was run: as §3

Staphylococcus aureus = experiment: Antibacterial activity against Staphylococcus aureus SMITH after 20 hrs by agar dilution method; type: functional
How it was run: (§4)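 Agar dilution MIC on Sensitivity Disk Agar-N with 2-fold serial drug dilutions. Overnight Mueller Hinton broth cultures were diluted to about 10^6 CFU/mL, and 1 µL spots were applied. Plates were incubated 20 h at 37 °C before scoring.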

[7] = Protein binding in ICR mouse plasma after 30 mins by ultra-filtration method; type: ADME, cell-free; details: read-out: PPB (converted)
How it was run: as §1

[8] = Total clearance in monkey at 20 mg/kg, iv administered as bolus dose by HPLC method; type: ADME, organism-based, Macaca mulatta; details: rhesus monkey, in vivo
How it was run: as §2

Moraxella catarrhalis = experiment: Antibacterial activity against Moraxella catarrhalis SR24290 after 20 hrs by agar dilution method; type: functional; details: SR24290, 20 h
How it was run: as §4

[9] = Total clearance in mouse at 20 mg/kg, iv administered as bolus dose by band-culture bioassay; details: in vivo
Streptococcus pneumoniae [10] = experiment: Antibacterial activity against penicillin-resistant Streptococcus pneumoniae SR16675 after 20 hrs by agar dilution method; type: functional; details: SR16675, 20 h
How it was run: as §3

Haemophilus influenzae [11] = experiment: Antibacterial activity against beta-lactamase non-producing penicillin-resistant Haemophilus influenzae SR11435 after 20 hrs by agar dilution method; type: functional; details: SR11435, 20 h
How it was run: as §3

Escherichia coli = experiment: Antibacterial activity against Escherichia coli NIHJ JC-2 after 20 hrs by agar dilution method; type: functional; details: NIHJ JC-2, 20 h
How it was run: as §4

[12] = AUC (0 to infinity) in mouse at 20 mg/kg, iv administered as bolus dose by band-culture bioassay; details: in vivo

CCO/N=C(\C(=O)N[C@@H]1C(=O)N2C(C(=O)[O-])=C(/C=C/C[n+]3cccc(/C([O-])=N/C#N)c3)CS[C@H]12)c1csc(N)n1.[Na+]
half-life [1]: 0.55 h | fraction unbound at 0.5 h [2]: 0.67 | half-life [3]: 1.33 h | MIC (Haemophilus influenzae [4]): 0.125 µg/mL | AUC [5]: 9500 ng·h/mL | MIC (Streptococcus pneumoniae [6]): 0.5 µg/mL | MIC (Staphylococcus aureus): 0.5 µg/mL | fraction unbound at 0.5 h [7]: 0.94 | clearance [8]: 1.79 mL/min/kg | MIC (Moraxella catarrhalis): 2 µg/mL | clearance [9]: 23.7 mL/min/kg | MIC (Streptococcus pneumoniae [10]): 0.25 µg/mL | MIC (Haemophilus influenzae [11]): 0.063 µg/mL | MIC (Escherichia coli): 0.125 µg/mL | AUC(0-inf) [12]: 14100 ng·h/mL

CCO/N=C(\C(=O)N[C@@H]1C(=O)N2C(C(=O)[O-])=C(/C=C/C[n+]3ccc(-c4c[nH]c(/C([O-])=N/C#N)c4C)cc3)CS[C@H]12)c1csc(N)n1.[Na+]
half-life [1]: 0.86 h | fraction unbound at 0.5 h [2]: 0.16 | half-life [3]: 5.19 h | MIC (Haemophilus influenzae [4]): 0.125 µg/mL | AUC [5]: 42200 ng·h/mL | MIC (Streptococcus pneumoniae [6]): 0.125 µg/mL | MIC (Staphylococcus aureus): 0.25 µg/mL | fraction unbound at 0.5 h [7]: 0.54 | clearance [8]: 0.4 mL/min/kg | MIC (Moraxella catarrhalis): 4 µg/mL | clearance [9]: 15.2 mL/min/kg | MIC (Streptococcus pneumoniae [10]): 0.125 µg/mL | MIC (Haemophilus influenzae [11]): 0.063 µg/mL | MIC (Escherichia coli): 0.125 µg/mL | AUC(0-inf) [12]: 22000 ng·h/mL

CCO/N=C(\C(=O)N[C@@H]1C(=O)N2C(C(=O)[O-])=C(/C=C/C[n+]3ccc(-c4csc(/C([O-])=N/C#N)c4)cc3)CS[C@H]12)c1csc(N)n1.[Na+]
half-life [1]: 0.75 h | fraction unbound at 0.5 h [2]: 0.36 | half-life [3]: 4.67 h | MIC (Haemophilus influenzae [4]): 0.125 µg/mL | AUC [5]: 25900 ng·h/mL | MIC (Streptococcus pneumoniae [6]): 0.25 µg/mL | MIC (Staphylococcus aureus): 0.25 µg/mL | fraction unbound at 0.5 h [7]: 0.63 | clearance [8]: 0.66 mL/min/kg | MIC (Moraxella catarrhalis): 2 µg/mL | clearance [9]: 11 mL/min/kg | MIC (Streptococcus pneumoniae [10]): 0.125 µg/mL | MIC (Haemophilus influenzae [11]): 0.063 µg/mL | MIC (Escherichia coli): 0.125 µg/mL | AUC(0-inf) [12]: 30400 ng·h/mL

CCO/N=C(\C(=O)N[C@@H]1C(=O)N2C(C(=O)[O-])=C(/C=C/C[n+]3ccc4c(/C([O-])=N\C#N)cccc4c3)CS[C@H]12)c1csc(N)n1.[Na+]
half-life [1]: 0.73 h | fraction unbound at 0.5 h [2]: 0.42 | half-life [3]: 1.52 h | MIC (Haemophilus influenzae [4]): 0.125 µg/mL | AUC [5]: 10600 ng·h/mL | MIC (Streptococcus pneumoniae [6]): 0.5 µg/mL | MIC (Staphylococcus aureus): 0.5 µg/mL | fraction unbound at 0.5 h [7]: 0.97 | clearance [8]: 1.59 mL/min/kg | MIC (Moraxella catarrhalis): 2 µg/mL | clearance [9]: 23.5 mL/min/kg | MIC (Streptococcus pneumoniae [10]): 0.25 µg/mL | MIC (Haemophilus influenzae [11]): 0.063 µg/mL | MIC (Escherichia coli): 0.125 µg/mL | AUC(0-inf) [12]: 14200 ng·h/mL

CCO/N=C(\C(=O)N[C@@H]1C(=O)N2C(C(=O)[O-])=C(/C=C/C[n+]3ccc(-n4ccc(/C([O-])=N/C#N)n4)cc3)CS[C@H]12)c1csc(N)n1.[Na+]
half-life [1]: 0.87 h | fraction unbound at 0.5 h [2]: 0.14 | half-life [3]: 2.8 h | MIC (Haemophilus influenzae [4]): 0.125 µg/mL | AUC [5]: 32100 ng·h/mL | MIC (Streptococcus pneumoniae [6]): 0.5 µg/mL | MIC (Staphylococcus aureus): 0.5 µg/mL | fraction unbound at 0.5 h [7]: 0.86 | clearance [8]: 0.54 mL/min/kg | MIC (Moraxella catarrhalis): 2 µg/mL | clearance [9]: 19.8 mL/min/kg | MIC (Streptococcus pneumoniae [10]): 0.25 µg/mL | MIC (Haemophilus influenzae [11]): 0.063 µg/mL | MIC (Escherichia coli): 0.125 µg/mL | AUC(0-inf) [12]: 16800 ng·h/mL

CCO/N=C(\C(=O)N[C@@H]1C(=O)N2C(C(=O)[O-])=C(/C=C/C[n+]3cccc4cc(/C([O-])=N/C#N)[nH]c43)CS[C@H]12)c1csc(N)n1.[Na+]
half-life [1]: 0.64 h | fraction unbound at 0.5 h [2]: 0.06 | half-life [3]: 4.35 h | MIC (Haemophilus influenzae [4]): 0.25 µg/mL | AUC [5]: 29200 ng·h/mL | MIC (Streptococcus pneumoniae [6]): 0.5 µg/mL | MIC (Staphylococcus aureus): 0.5 µg/mL | fraction unbound at 0.5 h [7]: 0.67 | clearance [8]: 0.57 mL/min/kg | MIC (Moraxella catarrhalis): 0.5 µg/mL | clearance [9]: 15 mL/min/kg | MIC (Streptococcus pneumoniae [10]): 0.25 µg/mL | MIC (Haemophilus influenzae [11]): 0.063 µg/mL | MIC (Escherichia coli): 0.125 µg/mL | AUC(0-inf) [12]: 22200 ng·h/mL

CCO/N=C(\C(=O)N[C@@H]1C(=O)N2C(C(=O)[O-])=C(/C=C/C[n+]3ccc4sc(/C([O-])=N/C#N)nc4c3)CS[C@H]12)c1csc(N)n1.[Na+]
half-life [1]: 0.7 h | fraction unbound at 0.5 h [2]: 0.16 | half-life [3]: 2.86 h | MIC (Haemophilus influenzae [4]): 0.063 µg/mL | AUC [5]: 24500 ng·h/mL | MIC (Streptococcus pneumoniae [6]): 0.25 µg/mL | MIC (Staphylococcus aureus): 0.5 µg/mL | fraction unbound at 0.5 h [7]: 0.59 | clearance [8]: 0.68 mL/min/kg | MIC (Moraxella catarrhalis): 0.5 µg/mL | clearance [9]: 14 mL/min/kg | MIC (Streptococcus pneumoniae [10]): 0.125 µg/mL | MIC (Haemophilus influenzae [11]): 0.063 µg/mL | MIC (Escherichia coli): 0.25 µg/mL | AUC(0-inf) [12]: 23700 ng·h/mL
